Where a SMILES comes first, the peptide text is derived from it. Bridges are numbered along the chain shown (N, C = ends). The star is where a group is joined. NH(β-GlcNAc) = CC(=O)N[C@@H]1[C@@H](O)[C@H](O)[C@@H](CO)O[C@H]1N*; Valol = CC(C)[C@@H](CO)N*
Assays:
[1] = biological target: T1, Somatostatin receptor type 4 (Homo sapiens, UniProt P31391); experiment: Displacement of [125I]somatostatin-14 (Tyr11) from human SSTR4 expressed in African green monkey COS1 cell membranes after 2 hrs by scintillation counting method
Summary of the method: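 Membranes from transiently transfected COS-1 cells (10 μg protein) incubated 2 h at room temperature in 10 mM Hepes pH 7.5 with 5 mM MgCl2, bacitracin, 0.5% BSA and ¹²⁵I-[Tyr¹¹]-somatostatin-14 (30,000 cpm), with unlabeled somatostatin-14 and test ligands at various concentrations. Bound radioactivity read by scintillation counting.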

[2] = biological target: T2, Somatostatin receptor type 5 (Homo sapiens, UniProt P35346); experiment: Displacement of [125I]somatostatin-14 (Tyr11) from human SSTR5 expressed in African green monkey COS1 cell membranes after 2 hrs by scintillation counting method
Summary of the method: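 SSTR-5 gene cloned into pCMV6c and transfected into COS1 cells. Membrane preparation (20 μg protein) incubated 2 h at room temperature in Na⁺-free buffer: 10 mM HEPES, 1% BSA, 5 mM MgCl2, 1 mg/ml bacitracin, pH 7.45. Contained ~10 pM [¹²⁵I-Tyr¹¹]-somatostatin-14, either alone or with somatostatin-14 and test ligands at various concentrations.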

Homo sapiens [3] = species on record: Homo sapiens; experiment: Selectivity ratio of Ki for human SSTR4 to Ki for human SSTR5
Homo sapiens [4] = species on record: Homo sapiens; experiment: Selectivity ratio of Ki for human SSTR5 to Ki for human SSTR4
[5] = biological target: T1, Somatostatin receptor type 4; experiment: Inhibition of human SSTR4 by radioligand binding assay
[6] = biological target: T2, Somatostatin receptor type 5; experiment: Inhibition of human SSTR5 by radioligand binding assay

T1 sequence (P31391 whole entry): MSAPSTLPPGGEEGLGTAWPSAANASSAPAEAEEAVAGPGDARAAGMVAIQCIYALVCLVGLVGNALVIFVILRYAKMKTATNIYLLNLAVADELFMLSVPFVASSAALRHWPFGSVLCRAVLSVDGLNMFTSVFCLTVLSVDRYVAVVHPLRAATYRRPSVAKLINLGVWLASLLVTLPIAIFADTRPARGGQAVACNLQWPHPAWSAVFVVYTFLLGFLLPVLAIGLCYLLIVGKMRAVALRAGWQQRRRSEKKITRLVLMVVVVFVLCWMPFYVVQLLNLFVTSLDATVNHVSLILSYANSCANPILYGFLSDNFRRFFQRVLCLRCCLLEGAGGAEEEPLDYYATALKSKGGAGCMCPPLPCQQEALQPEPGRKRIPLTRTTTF
T2 sequence (P35346 whole entry): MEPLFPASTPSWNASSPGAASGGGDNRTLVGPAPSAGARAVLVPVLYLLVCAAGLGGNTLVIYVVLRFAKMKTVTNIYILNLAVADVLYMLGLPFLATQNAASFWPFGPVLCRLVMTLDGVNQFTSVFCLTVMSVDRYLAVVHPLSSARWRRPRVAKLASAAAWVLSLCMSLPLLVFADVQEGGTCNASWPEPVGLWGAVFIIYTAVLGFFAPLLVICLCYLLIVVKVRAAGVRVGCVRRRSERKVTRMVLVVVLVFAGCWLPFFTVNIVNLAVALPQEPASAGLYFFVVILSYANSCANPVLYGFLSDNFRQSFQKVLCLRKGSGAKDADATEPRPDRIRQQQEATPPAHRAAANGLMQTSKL

| SMILES | Ki [1] | Ki [2] | Ratio Ki (Homo sapiens [3]) | IC50 [1] | IC50 [2] | Ratio Ki (Homo sapiens [4]) | IC50 [5] | IC50 [6] |
| --- | --- | --- | --- | --- | --- | --- | --- | --- |
| NCCCCC[C@@H]1[C@@H](OCc2ccccc2)[C@H](OCc2ccccc2)[C@@H](OCc2ccccc2)CN1Cc1cccc2ccccc12 | 1.9 µM | 1.3 µM | 1.46 |  |  |  |  |  |
| Cc1ccc(S[C@H]2O[C@H](CO)[C@@H](O)[C@H](OCCCCN)[C@@H]2NC(=O)Cc2c[nH]c3ccccc23)cc1 | 6.8 µM | 12 µM |  | 6.9 µM | 18 µM | 1.8 |  |  |
| CC(=O)N[C@@H](Cc1ccccc1)C(=O)N[C@H]1CSSC[C@@H](C(=O)N[C@H](CO)C(C)C)NC(=O)[C@H](CC(=O)O)NC(=O)[C@H](CCCCN)NC(=O)[C@H](Cc2c[nH]c3ccccc23)NC(=O)[C@H](Cc2ccccc2)NC1=O (Ac-FCFWKDC-Valol; disulfide 2-7) | 7.2 µM | 10 µM |  | 7.4 µM | 16 µM |  |  |  |
| NCCCCN1CCCCCOCc2cn(nn2)C[C@H]2O[C@H](CC1)[C@H](OCc1cccc3ccccc13)[C@@H](O)[C@H]2O | > 100 µM | > 100 µM |  | > 100 µM | > 100 µM |  |  |  |
| NCCCCC[C@@H]1[C@@H](O)[C@H](O)[C@@H](O)CN1Cc1cccc2ccccc12 | > 100 µM | 23 µM |  |  |  |  |  |  |
| NCCCCN1CCCCCCOCc2cn(nn2)C[C@H]2O[C@H](CC1)[C@H](OCc1cccc3ccccc13)[C@@H](O)[C@H]2O | > 100 µM | > 100 µM |  | > 100 µM | > 100 µM |  |  |  |
| CC(=O)N[C@@H](Cc1ccccc1)C(=O)N[C@@H](C)C(=O)N[C@@H](Cc1ccccc1)C(=O)N[C@@H](Cc1c[nH]c2ccccc12)C(=O)N[C@@H](CCCCN)C(=O)N[C@@H](CC(=O)O)C(=O)N[C@@H](C)C(=O)N[C@H](CO)C(C)C (Ac-FAFWKDA-Valol) | > 100 µM | > 100 µM |  | > 100 µM |  |  |  |  |
| NCCCCO[C@H]1[C@H](O)[C@H](OCc2ccccc2)COCCCc2cccc(O)c2C(=O)OC[C@@H]1NC(=O)Cc1c[nH]c2ccccc12 | 1.9 µM | 3.2 µM |  | 1.2 µM | 3 µM |  |  |  |
| CC(C)CCO[C@@H]1[C@@H](O)[C@@H](O)[C@H]2Cn3cc(nn3)COCCCCCCN(CCc3c[nH]c4ccccc34)CC[C@H]1O2 | 21 µM | 4.1 µM |  | 22 µM | 6.2 µM |  |  |  |
| NC/C=C/CO[C@H]1[C@H](O)[C@H](OCc2ccccc2)COC/C=C/c2cccc(O)c2C(=O)OC[C@@H]1NC(=O)Cc1c[nH]c2ccccc12 | 0.58 µM | 1.1 µM |  | 0.59 µM | 1.6 µM |  |  |  |
| NCCCCO[C@@H]1[C@@H](O)[C@H](CO)OC(O)[C@@H]1NC(=O)Cc1c[nH]c2ccccc12 (stereo not given in full) | > 100 µM | > 100 µM |  |  |  |  |  |  |
| CC(=O)N[C@@H]1[C@@H](O)[C@H](O)[C@@H](CO)O[C@H]1NC(=O)C[C@@H]1NC(=O)[C@H](CCCCN)NC(=O)[C@H](Cc2c[nH]c3ccccc23)NC(=O)[C@H](Cc2ccccc2)NC(=O)[C@@H](NC(=O)[C@H](Cc2ccccc2)NC(C)=O)CSSC[C@@H](C(=O)N[C@H](CO)C(C)C)NC1=O (Ac-FCFWKD(NH(β-GlcNAc))C-Valol; disulfide 2-7) | 20 µM | 3.4 µM |  | 21 µM | 5.2 µM |  |  |  |
| Cc1ccc(S[C@H]2O[C@H](CO)[C@@H](O)[C@H](OC/C=C/CN)[C@@H]2NC(=O)Cc2c[nH]c3ccccc23)cc1 | 2.1 µM | 3.9 µM |  | 2.2 µM | 5.9 µM | 1.8 |  |  |
| CC(=O)O[C@H]1[C@H](OC(C)=O)[C@@H](CCCCCN)N(Cc2cccc3ccccc23)C[C@@H]1OC(C)=O | 5.4 µM | 5.1 µM | 1.05 |  |  |  |  |  |
| C[C@@H](O)[C@@H]1NC(=O)[C@H](CCCCN)NC(=O)[C@@H](Cc2c[nH]c3ccccc23)NC(=O)[C@H](Cc2ccccc2)NC(=O)[C@@H](NC(=O)[C@@H](Cc2ccccc2)NC(=O)CN2CCN(CC(=O)O)CCN(CC(=O)O)CCN(CC(=O)O)CC2)CSSC[C@@H](C(=O)N[C@H](CO)[C@@H](C)O)NC1=O |  |  |  |  |  |  | 0.103 µM | > 1 µM |
| NCCCCCOC[C@@H]1[C@@H](O)[C@H](O)[C@@H](O)CN1CCc1c[nH]c2ccccc12 |  | > 100 µM |  |  |  |  |  |  |
| NCCCCCOC[C@@H]1[C@@H](OCc2ccccc2)[C@H](OCc2ccccc2)[C@@H](OCc2ccccc2)CN1CCc1c[nH]c2ccccc12 |  |  |  |  |  | 1.13 |  |  |

— ChEMBL document CHEMBL4330062 (Eur J Med Chem, 2019)
